Experimental data taken from ChEMBL document CHEMBL1125832, “Synthesis and dopaminergic activity of 3-substituted 1-(aminomethyl)-3,4-dihydro-5,6-dihydroxy-1H-2-benzopyrans: characterization of an auxiliary binding region in the D1 receptor” (J Med Chem, 1991).

Assays:
[1] = molecular target: T1, Adrenergic receptor alpha-2 (Rattus norvegicus, UniProt P22086+P19328+P22909); experiment: Binding affinity towards alpha-2 adrenergic receptor using [3H]rauwolscine as radioligand in competitive binding assay; assay type: protein assay
T1 sequence (P22086 whole entry): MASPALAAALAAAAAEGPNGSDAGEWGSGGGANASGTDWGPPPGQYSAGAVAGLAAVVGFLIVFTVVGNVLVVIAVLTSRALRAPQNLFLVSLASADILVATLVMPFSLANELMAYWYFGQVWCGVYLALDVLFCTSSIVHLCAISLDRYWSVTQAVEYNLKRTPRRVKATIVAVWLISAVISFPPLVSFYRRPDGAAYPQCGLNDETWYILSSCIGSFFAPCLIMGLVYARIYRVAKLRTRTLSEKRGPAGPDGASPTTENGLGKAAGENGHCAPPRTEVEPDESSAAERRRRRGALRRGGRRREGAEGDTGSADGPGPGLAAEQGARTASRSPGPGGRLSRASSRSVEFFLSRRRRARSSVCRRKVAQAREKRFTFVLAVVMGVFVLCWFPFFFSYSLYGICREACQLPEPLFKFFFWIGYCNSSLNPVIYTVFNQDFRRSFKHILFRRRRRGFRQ
T1 sequence (P19328 whole entry): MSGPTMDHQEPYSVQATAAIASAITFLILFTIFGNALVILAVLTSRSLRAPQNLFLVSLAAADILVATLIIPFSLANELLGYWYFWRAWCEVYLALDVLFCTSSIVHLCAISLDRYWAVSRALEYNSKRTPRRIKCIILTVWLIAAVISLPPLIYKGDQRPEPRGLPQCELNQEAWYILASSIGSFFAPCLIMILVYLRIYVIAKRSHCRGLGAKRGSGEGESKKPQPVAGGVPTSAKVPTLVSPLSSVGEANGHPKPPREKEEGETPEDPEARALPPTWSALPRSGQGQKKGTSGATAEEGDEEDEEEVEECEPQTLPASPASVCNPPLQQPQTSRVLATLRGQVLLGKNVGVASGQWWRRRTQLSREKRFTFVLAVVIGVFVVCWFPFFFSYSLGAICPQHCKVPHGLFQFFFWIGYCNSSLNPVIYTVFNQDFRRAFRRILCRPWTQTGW
T1 sequence (P22909 whole entry): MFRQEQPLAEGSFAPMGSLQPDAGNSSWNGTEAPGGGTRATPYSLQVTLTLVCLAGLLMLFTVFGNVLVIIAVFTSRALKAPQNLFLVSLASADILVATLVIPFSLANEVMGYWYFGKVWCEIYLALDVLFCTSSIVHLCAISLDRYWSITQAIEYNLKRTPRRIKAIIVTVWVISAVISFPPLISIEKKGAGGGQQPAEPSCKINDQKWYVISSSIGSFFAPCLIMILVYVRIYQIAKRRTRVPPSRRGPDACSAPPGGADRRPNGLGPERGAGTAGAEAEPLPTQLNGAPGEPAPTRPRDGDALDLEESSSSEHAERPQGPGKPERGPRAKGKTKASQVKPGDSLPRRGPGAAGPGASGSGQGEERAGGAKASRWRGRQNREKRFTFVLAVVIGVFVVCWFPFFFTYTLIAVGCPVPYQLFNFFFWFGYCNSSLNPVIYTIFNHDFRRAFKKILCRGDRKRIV
In short: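 Frozen rat cortex membranes in Tris pH 7.4 buffer with NaCl, KCl, MgCl2, CaCl2 and ascorbate. [3H]rauwolscine at 325 pM final; nonspecific binding with 10 μM yohimbine. Incubated 45 min at 37 °C, then filtered. Ki derived from IC50 by Cheng-Prusoff.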

[2] = molecular target: Beta-1 adrenergic receptor (Rattus norvegicus, UniProt P18090); experiment: Binding affinity towards beta-1 adrenergic receptor using [3H]iodocyanopindolol as radioligand in competitive binding assay; conditions: in the assay text read “[125I]iodocyanopindolol” for “[3H]iodocyanopindolol”
Chain of Beta-1 adrenergic receptor (P18090 whole entry): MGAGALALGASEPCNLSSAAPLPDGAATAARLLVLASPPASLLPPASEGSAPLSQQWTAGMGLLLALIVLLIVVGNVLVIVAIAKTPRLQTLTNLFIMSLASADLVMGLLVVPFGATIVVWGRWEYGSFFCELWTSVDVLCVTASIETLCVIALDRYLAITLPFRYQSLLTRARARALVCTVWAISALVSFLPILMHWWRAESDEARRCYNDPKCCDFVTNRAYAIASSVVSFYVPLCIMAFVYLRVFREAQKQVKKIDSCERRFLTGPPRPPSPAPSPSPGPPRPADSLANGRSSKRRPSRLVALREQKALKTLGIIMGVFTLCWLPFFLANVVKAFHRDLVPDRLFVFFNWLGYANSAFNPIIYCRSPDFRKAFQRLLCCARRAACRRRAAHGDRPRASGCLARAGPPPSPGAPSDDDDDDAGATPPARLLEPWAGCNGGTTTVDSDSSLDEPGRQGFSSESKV
In short: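 β-adrenergic sites in rat striatal membranes. Label [125I]iodocyanopindolol at 50 pM final; nonspecific binding with 10 μM propranolol. Incubated 1 h at 37 °C, then filtered. Ki via Cheng-Prusoff.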

Ki [1] [µM]	Ki [2] [µM]	Compound
0.271	> 10	NC[C@@H]1OC(C2CCCCC2)Cc2c1ccc(O)c2O (some centres not stated)
2.5	> 10	NC[C@H]1O[C@@H](c2ccccc2)Cc2c1ccc(O)c2O
0.04	> 10	NC[C@@H]1O[C@H](c2ccccc2)Cc2c1ccc(O)c2O
0.45	> 10	CC(C)(C)C1Cc2c(ccc(O)c2O)[C@H](CN)O1 (some centres not stated)
2.2	> 10	C=CCNC[C@@H]1OC(C2CCCCC2)Cc2c1ccc(O)c2O (some centres not stated)
0.122	> 10	NC[C@@H]1OC(c2ccccc2)Cc2c1ccc(O)c2O (some centres not stated)
